14 compounds from ChEMBL document CHEMBL4402581, “Monohydrazone Based G-Quadruplex Selective Ligands Induce DNA Damage and Genome Instability in Human Cancer Cells” (J Med Chem, 2020) can be followed below.

Molecules are shown by their SMILES. The source made the active and inactive calls. The calls are words filed in the database; no cut-off is given here.

Test [1] concerns Quadruplex DNA. As to the kind of experiment: Stabilization of c-Kit1 G4 quadruplex DNA assessed as change in melting temperature at 10 mol.equiv by circular dichroism melting assay. In kind it is nucleic-acid assay. An outline of the steps: (§1)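 CD melting from 20 to 100 °C at 1 °C/min, monitored at 264 nm (c-Kit1, c-Kit2, c-Myc, Tel23-p), 287 nm (Tel23-h) or 280 nm (hairpin). Ligand was at 10 mol equiv with folded DNA (15 μM G4, 30 μM hairpin). ΔTm is Tm with ligand minus Tm without, from curve fits, averaged over triplicates.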
For orientation: Circular dichroism is widely used to follow secondary structure.

Test [2] relates to Quadruplex DNA. As to the kind of experiment: Stabilization of c-Kit2 G4 quadruplex DNA assessed as change in melting temperature at 10 mol.equiv by circular dichroism melting assay. It is filed as nucleic-acid assay. An outline of the steps:
as §1

For test [3], the system named is Quadruplex DNA. As to the kind of experiment: Stabilization of c-Myc G4 quadruplex DNA assessed as change in melting temperature at 10 mol.equiv by circular dichroism melting assay. It is filed as nucleic-acid assay. An outline of the steps: as §1
Test [4] has as its system Quadruplex DNA. The test is described as follows: Stabilization of parallel Tel23 G4 quadruplex DNA assessed as change in melting temperature at 10 mol.equiv by circular dichroism melting assay. It is filed as nucleic-acid assay. In a few lines:
as §1

Test [5] relates to Quadruplex DNA. As to the kind of experiment: Stabilization of human Tel23 G4 quadruplex DNA assessed as change in melting temperature at 10 mol.equiv by circular dichroism melting assay. It is filed as nucleic-acid assay. In a few lines: as §1
Test [6] can be described thus: Stabilization of hairpin-duplex DNA assessed as change in melting temperature at 10 mol.equiv by circular dichroism melting assay. An outline of the steps: as §1
Test [7] deals with Quadruplex DNA. As to the kind of experiment: Effect on c-Kit1 G4 quadruplex DNA architecture at 10 mol.equiv by circular dichroism spectral analysis. It is filed as nucleic-acid assay. An outline of the steps: (§2)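 CD spectra of 15 μM G4s or 30 μM hairpin in 20 mM K phosphate pH 7.0 with 5 mM KCl, after annealing. Recorded at 20 °C over 230–360 nm, three scans averaged, buffer baseline subtracted. Ligand was added at 10 mol equiv to the folded DNA from a 10 mM DMSO stock.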

In test [8] the test system is Quadruplex DNA. The test is described as follows: Effect on c-Kit2 G4 quadruplex DNA architecture at 10 mol.equiv by circular dichroism spectral analysis. It is filed as nucleic-acid assay. An outline of the steps:
as §2

The test system of test [9] is Quadruplex DNA. The test is described as follows: Effect on c-Myc G4 quadruplex DNA architecture at 10 mol.equiv by circular dichroism spectral analysis. In kind it is nucleic-acid assay. An outline of the steps:
as §2

Test [10] concerns Quadruplex DNA. The test is described as follows: Effect on parallel Tel23 G4 quadruplex DNA architecture at 10 mol.equiv by circular dichroism spectral analysis. It is filed as nucleic-acid assay. In a few lines: as §2
The subject of test [11] is Quadruplex DNA. As to the kind of experiment: Effect on human Tel23 G4 quadruplex DNA architecture at 10 mol.equiv by circular dichroism spectral analysis. In kind it is nucleic-acid assay. In a few lines:
as §2

Test [12] in a line: Effect on hairpin-duplex DNA architecture at 10 mol.equiv by circular dichroism spectral analysis. In a few lines:
as §2

Test [13] has as its system Quadruplex DNA. The test is described as follows: Stabilization of G4 quadruplex DNA in human U2OS cells assessed as increase in number of G4 foci at 10 uM incubated for 24 hrs by immunofluorescence microscopy. In kind it is cell-based.
For test [14], the system named is Quadruplex DNA. As to the kind of experiment: Stabilization of G4 quadruplex DNA in human U2OS cells assessed as colocalization of TRF2/[…] foci at 10 uM incubated for 24 hrs by immunofluorescence microscopy (reference value: 18.4 +/- 2.81%). It is filed as cell-based.
Test [15] relates to Quadruplex DNA. The test is described as follows: Stabilization of G4 quadruplex DNA in human U2OS cells assessed as TRF2 foci per cell at 10 uM incubated for 24 hrs by immunofluorescence microscopy (reference value: 15.8 +/- 2.6%). It is filed as cell-based.

`N=C(N)N/N=C/c1c(Cl)n(C/C=C/c2ccccc2)c2ccccc12`: the outcome (in the test on Quadruplex DNA [1]; in the test with Quadruplex DNA [2]; in the test with Quadruplex DNA [3]; with Quadruplex DNA [4]; in the test with Quadruplex DNA [5]; in test [6]) was Active. Further, the result (with Quadruplex DNA [7]; with Quadruplex DNA [8]; with Quadruplex DNA [9]; in the test with Quadruplex DNA [10]; with Quadruplex DNA [11]; in test [12]) was inactive.
With `Cc1cc2c(cc1O)/C(=C\c1cccc(/C=N/NC3=NCCN3)c1)C(=O)N2`, the outcome (in the test with Quadruplex DNA [1]; in the test on Quadruplex DNA [2]; in the test on Quadruplex DNA [3]; with Quadruplex DNA [4]; in the test with Quadruplex DNA [5]; in [6]) was Active. The outcome (in the test with Quadruplex DNA [7]; in the test on Quadruplex DNA [8]; with Quadruplex DNA [9]; with Quadruplex DNA [10]; in the test with Quadruplex DNA [11]; in [12]) was inactive.
On to `N=C(N)N/N=C/c1cn(Cc2ccccc2)c2ccccc12`, for which the result in the test on Quadruplex DNA [1], in the test on Quadruplex DNA [2], in the test with Quadruplex DNA [3], in the test with Quadruplex DNA [4] and in the test with Quadruplex DNA [5] was Active. The thermal shift (ΔTm) in test [6] was above 2 °C. For the same compound, the result (in the test on Quadruplex DNA [7]; with Quadruplex DNA [8]; in the test on Quadruplex DNA [9]; in the test with Quadruplex DNA [10]; in the test with Quadruplex DNA [11]; in [12]) was inactive.
With `Nc1ccn2c(/C=N/NC3=NCCN3)c(-c3ccccc3)nc2n1`, the outcome in the test on Quadruplex DNA [1], in the test on Quadruplex DNA [2], in the test with Quadruplex DNA [3], in the test on Quadruplex DNA [4] and with Quadruplex DNA [5] was Active. The ΔTm in test [6] was above 2 °C. Further, the result (with Quadruplex DNA [7]; in the test on Quadruplex DNA [8]; in the test with Quadruplex DNA [9]; in the test on Quadruplex DNA [10]; with Quadruplex DNA [11]; in test [12]) was inactive.
Regarding `Cc1cc2c(cc1O)/C(=C\c1cccc(/C=N/NC(=N)N)c1)C(=O)N2`, the outcome in the test with Quadruplex DNA [1], in the test on Quadruplex DNA [2], in the test with Quadruplex DNA [3], in the test with Quadruplex DNA [4] and with Quadruplex DNA [5] was Active. The ΔTm in [6] was above 2 °C. Besides, the outcome (in the test on Quadruplex DNA [7]; in the test on Quadruplex DNA [8]; in the test with Quadruplex DNA [9]; with Quadruplex DNA [10]; with Quadruplex DNA [11]; in test [12]) was inactive.
As for `N=C(N)N/N=C/c1cn(C/C=C/c2ccccc2)c2ccccc12`, the outcome (in the test with Quadruplex DNA [1]; in the test on Quadruplex DNA [2]; in the test on Quadruplex DNA [3]; in the test on Quadruplex DNA [4]; in the test with Quadruplex DNA [5]; in [6]) was Active. Moreover, the result (in the test on Quadruplex DNA [7]; in the test on Quadruplex DNA [8]; in the test with Quadruplex DNA [9]; with Quadruplex DNA [10]; in the test with Quadruplex DNA [11]; in [12]) was inactive.
As for `O=C1Nc2ccc(Cl)cc2/C1=C\c1cccc(/C=N/NC2=NCCN2)c1`, the outcome in the test with Quadruplex DNA [1], in the test with Quadruplex DNA [2], in the test on Quadruplex DNA [3], with Quadruplex DNA [4] and with Quadruplex DNA [5] was Active. Further, the thermal shift (ΔTm) in [6] is above 2 °C. For the same compound, the result (in the test with Quadruplex DNA [7]; in the test with Quadruplex DNA [8]; in the test on Quadruplex DNA [9]; with Quadruplex DNA [10]; in the test on Quadruplex DNA [11]; in [12]) was inactive.
As to `O=C1Nc2c(ccc3ccccc23)/C1=C\c1cccc(/C=N/NC2=NCCN2)c1`, the result in the test on Quadruplex DNA [1], in the test on Quadruplex DNA [2], in the test with Quadruplex DNA [3], in the test with Quadruplex DNA [4] and in the test with Quadruplex DNA [5] was Active. For the same compound, the ΔTm in [6] is above 2 °C. For the same compound, the outcome (with Quadruplex DNA [7]; in the test on Quadruplex DNA [8]; with Quadruplex DNA [9]; with Quadruplex DNA [10]; in the test with Quadruplex DNA [11]; in [12]) was inactive.
For `N=C(N)N/N=C/c1cccc(/C=C2/C(=O)Nc3c2ccc2ccccc32)c1`, the outcome in the test on Quadruplex DNA [1], with Quadruplex DNA [2], in the test on Quadruplex DNA [3], with Quadruplex DNA [4] and in the test on Quadruplex DNA [5] was Active. In addition, the ΔTm in [6] was above 2 °C. Besides, the result (in the test on Quadruplex DNA [7]; in the test on Quadruplex DNA [8]; in the test with Quadruplex DNA [9]; in the test on Quadruplex DNA [10]; in the test on Quadruplex DNA [11]; in test [12]) was inactive.
As for `COc1cc2c(/C=N/NC(=N)N)c(Cl)[nH]c2cc1C`, the outcome in the test on Quadruplex DNA [1], in the test on Quadruplex DNA [2], in the test with Quadruplex DNA [3], in the test on Quadruplex DNA [4] and with Quadruplex DNA [5] was Active. In addition, in test [6], the ΔTm was above 2 °C. Also, the outcome (in the test with Quadruplex DNA [7]; in the test with Quadruplex DNA [8]; in the test on Quadruplex DNA [9]; in the test on Quadruplex DNA [10]; in the test with Quadruplex DNA [11]; in test [12]) was inactive.
`COc1cc2c(/C=N/NC(=N)N)c[nH]c2cc1C`: the result with Quadruplex DNA [1], in the test on Quadruplex DNA [2], in the test with Quadruplex DNA [3], in the test on Quadruplex DNA [4] and with Quadruplex DNA [5] was Active. The ΔTm in test [6] was above 2 °C. For the same compound, the result (in the test with Quadruplex DNA [7]; in the test with Quadruplex DNA [8]; in the test on Quadruplex DNA [9]; in the test with Quadruplex DNA [10]; with Quadruplex DNA [11]; in test [12]) was inactive.
On to `CN(C)c1ccc(Nc2c3ccc(NC(=O)CCN4CCCC4)cc3nc3cc(NC(=O)CCN4CCCC4)ccc23)cc1`, for which the result with Quadruplex DNA [13] was Active. Moreover, the Activity turned out to be 15.2% with Quadruplex DNA [14] and 19.1% in the test with Quadruplex DNA [15].
Take `COc1cc2c(/C=N/NC(=N)N)c(Cl)n(C)c2cc1C`: the outcome in the test with Quadruplex DNA [1], with Quadruplex DNA [2], with Quadruplex DNA [3], with Quadruplex DNA [4] and with Quadruplex DNA [5] was Active. In [6], the ΔTm was above 2 °C. For the same compound, the outcome (in the test with Quadruplex DNA [7]; with Quadruplex DNA [8]; in the test on Quadruplex DNA [9]; in the test on Quadruplex DNA [10]; with Quadruplex DNA [11]; in test [12]) was inactive.
On to `N=C(N)N/N=C/c1cccc(/C=C2/C(=O)Nc3ccc(Cl)cc32)c1`, for which the outcome with Quadruplex DNA [1], in the test on Quadruplex DNA [2], with Quadruplex DNA [3], in the test on Quadruplex DNA [4] and in the test with Quadruplex DNA [5] was Active. Further, the ΔTm in test [6] was above 2 °C. The result (in the test on Quadruplex DNA [7]; in the test on Quadruplex DNA [8]; in the test on Quadruplex DNA [9]; in the test on Quadruplex DNA [10]; with Quadruplex DNA [11]; in [12]) was inactive.

The term ΔTm denotes the shift of the melting midpoint relative to a reference.
